Test results: the array DNA melting data of Ke et al. (doi:10.1101/2024.01.08.574731)

Key:
[1] = folding enthalpy; higher = less favourable; fluorescence melt of hairpins on a sequencing array, two-state fit; conditions: sodium 0.088 M
Method in brief: (§1)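 With Cy3 and quencher oligos annealed, library hairpins on a sequenced MiSeq flow cell were imaged for Cy3 fluorescence in 50 mM Na-HEPES pH 8.0, 25 mM NaCl, in 2.5 °C steps up to 60 °C. Melting temperature and folding enthalpy were derived from bootstrapped two-state fits of signals normalised to pre-quench Cy3 and to control constructs. Four replicates were combined by inverse variance, with fitted temperatures raised by 9.35 °C to match UV melts.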

[2] = melting temperature; fluorescence melt of hairpins on a sequencing array, two-state fit, raised by 9.35 °C to match UV melts; conditions: sodium 0.088 M
Method in brief: as §1

GGGCCACCGAAAGGTCCC (((..(((....))))))
folding enthalpy [1]: -17.8 kcal/mol
Tm [2]: 41.3 °C

GGCTGCTCGAAAGAGGCC (((..(((....))))))
folding enthalpy [1]: -19.7 kcal/mol
Tm [2]: 43.8 °C

GCTATACGAAAGTAAGC (((.(((....))))))
folding enthalpy [1]: -22.3 kcal/mol
Tm [2]: 40.6 °C

GATCAAACCTTGATC ((((((...))))))
folding enthalpy [1]: -29.1 kcal/mol
Tm [2]: 40.9 °C

GCTCCGCGAAAGCCCAGC (((..((....))..)))
folding enthalpy [1]: -5.26 kcal/mol
Tm [2]: 23.2 °C

GGAAACCCGAAAGGGTCC (((..(((....))))))
folding enthalpy [1]: -11.7 kcal/mol
Tm [2]: 35 °C

GGTATCCGAAAGGAAACC (((.(((....))).)))
folding enthalpy [1]: -31.9 kcal/mol
Tm [2]: 48.8 °C

GCGCTGCGAAAGCGACGC (((..((....))..)))
folding enthalpy [1]: -26.8 kcal/mol
Tm [2]: 63.7 °C

GGATCTACGAAAGTATCC (((..(((....))))))
folding enthalpy [1]: -11.3 kcal/mol
Tm [2]: 32.9 °C

GATCCTCCGCAGGATC ((((((....))))))
folding enthalpy [1]: -14.5 kcal/mol
Tm [2]: 44.6 °C

GTTAGAGGAAACTTTAAC ((((.((....)).))))
folding enthalpy [1]: -15.5 kcal/mol
Tm [2]: 27.5 °C

GACGATACGAAAGTAGTC (((..(((....))))))
folding enthalpy [1]: -17 kcal/mol
Tm [2]: 36.1 °C

GGTATGGGAAACCATATC (.(((((....))))).)
folding enthalpy [1]: -24.1 kcal/mol
Tm [2]: 39.7 °C

GACAAAACGAAAGTTGTC (((..(((....))))))
folding enthalpy [1]: -24.8 kcal/mol
Tm [2]: 39.3 °C

GCATCCGAAAGGAGGTGC ((((((....)))..)))
folding enthalpy [1]: -24.9 kcal/mol
Tm [2]: 48.1 °C

GATCTTACATAAGATC ((((((....))))))
folding enthalpy [1]: -35.9 kcal/mol
Tm [2]: 43.1 °C

GTCTACCCGAAAGGGGAC (((..(((....))))))
folding enthalpy [1]: -13.8 kcal/mol
Tm [2]: 36.2 °C

GATCGAGACTTCGATC ((((((....))))))
folding enthalpy [1]: -43.3 kcal/mol
Tm [2]: 57.2 °C

GCAACCGAAAGGTATTGC ((((((....)))..)))
folding enthalpy [1]: -18.3 kcal/mol
Tm [2]: 39.9 °C

GGTGGTGGAAACGCCATC (.(((.(....).))).)
folding enthalpy [1]: -22.8 kcal/mol
Tm [2]: 46.6 °C

GTGAACCCGAAAGGGCAC (((..(((....))))))
folding enthalpy [1]: -15.8 kcal/mol
Tm [2]: 38.9 °C

GCTCAGCGAAAGCTCCGC ((..(((....)))..))
folding enthalpy [1]: -8.07 kcal/mol
Tm [2]: 22.4 °C

GCTACGCGAAAGCTTGGC ((.(.((....)).).))
folding enthalpy [1]: -17.4 kcal/mol
Tm [2]: 41.1 °C

GATCCAGGTCTGGATC ((((((....))))))
folding enthalpy [1]: -37.4 kcal/mol
Tm [2]: 55 °C

GGTTCGGCGAAAGCCACC (((..(((....))))))
folding enthalpy [1]: -9.35 kcal/mol
Tm [2]: 28.7 °C

GTCACGGGAAACTGTGGC (.(((.(....).))).)
folding enthalpy [1]: -31.9 kcal/mol
Tm [2]: 44.4 °C

GAAGTCGGAAACGATTTC (((.(((....))).)))
folding enthalpy [1]: -30.6 kcal/mol
Tm [2]: 44.2 °C

GCCTTTCGAAAGAAGGGC (((.(((....))).)))
folding enthalpy [1]: -47.5 kcal/mol
Tm [2]: 53.6 °C

GATCGCACTGCGATC ((((((...))))))
folding enthalpy [1]: -35 kcal/mol
Tm [2]: 68.3 °C

CGTTGCGGAAACGCACG (((.(((....))))))
folding enthalpy [1]: -21.4 kcal/mol
Tm [2]: 52.8 °C

GGATCGGGAAACCAATCC ((((.((....)).))))
folding enthalpy [1]: -29.6 kcal/mol
Tm [2]: 38.2 °C

GTCAATGGAAACGTTGAC (((((.(....).)))))
folding enthalpy [1]: -31.2 kcal/mol
Tm [2]: 48.1 °C

GTCCTCGAAAGAGCGAC ((((((....))).)))
folding enthalpy [1]: -21.4 kcal/mol
Tm [2]: 45.4 °C

GAGAGGGGAAACCCTCCC (.(((((....))))).)
folding enthalpy [1]: -13.7 kcal/mol
Tm [2]: 41.2 °C

GGTTACCGAAAGGTACC (((.(((....))))))
folding enthalpy [1]: -20.4 kcal/mol
Tm [2]: 51 °C

GTAACGCGAAAGCGGTAC (((.(((....))).)))
folding enthalpy [1]: -27.1 kcal/mol
Tm [2]: 65.3 °C

CATGGGAAACCATG (((((....)))))
folding enthalpy [1]: -22.3 kcal/mol
Tm [2]: 47.8 °C

GTTGGTCGAAAGACTAAC (((.(((....))).)))
folding enthalpy [1]: -25.9 kcal/mol
Tm [2]: 50.9 °C

GGCCCCGAAAGGGTTGCC ((((((....)))..)))
folding enthalpy [1]: -16.3 kcal/mol
Tm [2]: 55.3 °C

GTCATAGGAAACCATGAC (((((.(....).)))))
folding enthalpy [1]: -27.6 kcal/mol
Tm [2]: 38.5 °C

GGTGCCGAAAGGCCACC ((((((....))).)))
folding enthalpy [1]: -18.2 kcal/mol
Tm [2]: 60.4 °C

GATCTAGATTAGATC ((((((...))))))
folding enthalpy [1]: -26.3 kcal/mol
Tm [2]: 36.2 °C

GATAGCGAAAGCTATATC ((((((....)))..)))
folding enthalpy [1]: -14.3 kcal/mol
Tm [2]: 46.6 °C

GAGGGGGGAAACCCCTTC ((.((((....)))).))
folding enthalpy [1]: -12.5 kcal/mol
Tm [2]: 53.5 °C

GATGGAGGAAACTCCGTC ((.((((....)))).))
folding enthalpy [1]: -31.9 kcal/mol
Tm [2]: 48.9 °C

GCTATGCGAAAGCCTTGC ((.(.((....)).).))
folding enthalpy [1]: -12.7 kcal/mol
Tm [2]: 30 °C
